Experimental data taken from ChEMBL document CHEMBL1147872, “Syntheses of new tetrasubstituted thiophenes as novel anti-inflammatory agents” (Eur J Med Chem, 2007).
Values after ≈ are worked out from the molar mass of the structure shown. Active and inactive are the calls of the source. The rule behind the calls is not given here.

Experiments:
Format in all cases: functional
[1] = Inhibition of nitric oxide radical scavenging activity
How it was run: (§1)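 Sodium nitroprusside (10 mmol) in PBS at physiological pH was incubated with sample at 25 °C for 150 min in a 3 ml reaction. Aliquots taken every 30 min were mixed 1:1 with Griess reagent (1% sulphanilamide, 0.1% naphthylethylenediamine in 2% H3PO4), and absorbance was read at 546 nm. Runs were done in triplicate, and % scavenging was calculated against the blank.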

[2] = Antioxidant activity assessed as nitric oxide radical scavenging activity at 20 ug/ml after 150 mins; how it was run: as §1
[3] = Antioxidant activity assessed as nitric oxide radical scavenging activity at 25 ug/ml after 150 mins; how it was run: as §1
[4] = Antioxidant activity assessed as nitric oxide radical scavenging activity at 15 ug/ml after 150 mins; how it was run: as §1
[5] = Antioxidant activity assessed as nitric oxide radical scavenging activity at 10 ug/ml after 150 mins; how it was run: as §1
[6] = Antioxidant activity assessed as nitric oxide radical scavenging activity at 5 ug/ml after 150 mins; how it was run: as §1
[7] = Antioxidant activity assessed as nitric oxide radical scavenging activity at 35 ug/ml after 150 mins; how it was run: as §1
[8] = Antioxidant activity assessed as nitric oxide radical scavenging activity at 30 ug/ml after 150 mins; how it was run: as §1
Rattus norvegicus [9] = assay: Antiinflammatory activity in Albino rat assessed as protection against carrageenan-induced hind paw oedema at 10 mg/kg, po after 3 hrs
How it was run: (§2)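 Rats (150–250 g, either sex) were fasted 18 h and grouped in sixes. Compounds or standards were given orally as a suspension in 5% DMSO. After 1 h, 0.1 ml of 1% carrageenin was injected subplantar into the right hind paw. Paw volume was read by mercury plethysmometer at once and at 3 h. % protection = 100(1−Vt/Vc) versus vehicle.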

Mus musculus = assay: Analgesic activity in Albino mouse assessed as protection against acetic acid-induced writhing at 10 mg/kg, ip within 30 mins; settings: route intraperitoneal
How it was run: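 Mice (20–25 g, either sex) starved 16 h, six per group, given 10 mg/kg i.p.; vehicle control received 1% DMSO at 0.5 ml/100 g. After 1 h, 0.1 ml of 3% acetic acid was given. Writhes were counted over 30 min, and the group mean was expressed as % inhibition versus control. Student's t-test was used.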

Rattus norvegicus [10] = assay: Antiinflammatory activity in Albino rat assessed as protection against carrageenan-induced hind paw oedema at 20 mg/kg, po after 3 hrs; how it was run: as §2
Rattus norvegicus [11] = assay: Antiinflammatory activity in Albino rat assessed as protection against carrageenan-induced hind paw oedema at 40 mg/kg, po after 3 hrs; how it was run: as §2

In the case of `COc1ccc(C(=O)c2sc(Nc3ccc(Cl)cc3)c(C(=O)O)c2C)cc1`, the Activity [1] was “inactive”, the Activity [2] was “inactive” and the Activity [3] was “inactive”. The Activity [4] was “inactive”, the Activity [5] was “inactive” and the Activity [6] was “inactive”. For the same molecule, the Activity [7] was “inactive”, the Activity [8] was “inactive” and the Activity (Rattus norvegicus [9]) was 49%. It also gave an Activity (Mus musculus) of 30%, an Activity (Rattus norvegicus [10]) of 49% and an Activity (Rattus norvegicus [11]) of 43%.
With `COC(=O)c1c(Nc2ccc(C)cc2)sc(C(=O)c2ccc(C)cc2)c1C` the Activity [1] was “inactive”, the Activity [2] was “inactive” and the Activity [3] was “inactive”. The Activity [4] was “inactive”, the Activity [5] was “inactive” and the Activity [6] was “inactive”. The Activity [7] was “inactive”, the Activity [8] was “inactive” and the Activity (Rattus norvegicus [9]) was 32%. It also gave an Activity (Mus musculus) of 22%, an Activity (Rattus norvegicus [10]) of 36% and an Activity (Rattus norvegicus [11]) of 37%.
In the case of `COC(=O)c1c(Nc2ccc(Cl)cc2)sc(C(=O)c2ccc(OC)cc2)c1C`, the Activity [1] was “inactive”, the Activity [2] was “inactive” and the Activity [3] was “inactive”. The Activity [4] was “inactive”, the Activity [5] was “inactive” and the Activity [6] was “inactive”. For the same molecule, the Activity [7] was “inactive”, the Activity [8] was “inactive” and the Activity (Rattus norvegicus [9]) was 42%. For the same molecule, the Activity (Mus musculus) was 60%, the Activity (Rattus norvegicus [10]) was 40% and the Activity (Rattus norvegicus [11]) was 39%.
For `COC(=O)c1c(Nc2ccc(Cl)cc2)sc(C(=O)c2ccc(C)cc2)c1C`, the Activity [1] was “inactive”, the Activity [2] was “inactive” and the Activity [3] was “inactive”. The Activity [4] was “inactive”, the Activity [5] was “inactive” and the Activity [6] was “inactive”. For the same molecule, the Activity [7] was “inactive”, the Activity [8] was “inactive” and the Activity (Rattus norvegicus [9]) was 34%. The Activity (Mus musculus) was 43%, the Activity (Rattus norvegicus [10]) was 66% and the Activity (Rattus norvegicus [11]) was 26%.
Molecule `COC(=O)c1c(Nc2ccccc2)sc(C(=O)c2ccc(OC)cc2)c1C` has an IC50 [1] of 30.08 µg/mL (≈ 78.9 µM), an Activity [2] of 32.4% and an Activity [3] of 36.9%. For the same molecule, the Activity [4] was 28.6%, the Activity [5] was 18% and the Activity [6] was 13.3%. For the same molecule, the Activity [7] was 63%, the Activity [8] was 48.1% and the Activity (Rattus norvegicus [9]) was 69%. It also gave an Activity (Mus musculus) of 55%, an Activity (Rattus norvegicus [10]) of 70% and an Activity (Rattus norvegicus [11]) of 73%.
`COC(=O)c1c(Nc2ccccc2)sc(/C(=N/O)c2ccc(OC)cc2)c1C` gave an Activity (Rattus norvegicus [9]) of 5%, an Activity (Rattus norvegicus [10]) of 38% and an Activity (Rattus norvegicus [11]) of 34%.
Molecule `COc1ccc(C(=O)c2sc(Nc3ccccc3)c(C(=O)O)c2C)cc1` has an IC50 [1] of 25.2 µg/mL (≈ 68.6 µM), an Activity [2] of 41.2% and an Activity [3] of 52.6%. For the same molecule, the Activity [4] was 36.5%, the Activity [5] was 24.7% and the Activity [6] was 19.6%. It also gave an Activity [7] of 61.2%, an Activity [8] of 59.5% and an Activity (Rattus norvegicus [9]) of 79%. For the same molecule, the Activity (Mus musculus) was 30%, the Activity (Rattus norvegicus [10]) was 80% and the Activity (Rattus norvegicus [11]) was 70%.
`COC(=O)c1c(Nc2ccc(Cl)cc2)sc(/C(=N/O)c2ccc(OC)cc2)c1C` showed an Activity (Rattus norvegicus [9]) of 3%, an Activity (Rattus norvegicus [10]) of 12% and an Activity (Rattus norvegicus [11]) of 30%.
`CC(C)Cc1ccc(C(C)C(=O)O)cc1` (configuration not stated) [IBUPROFEN] showed an Activity (Mus musculus) of 60% and an Activity (Rattus norvegicus [10]) of 33%.
With `COC(=O)c1c(Nc2ccc(Cl)cc2)sc(/C(=N\O)c2ccc(C)cc2)c1C` the Activity (Rattus norvegicus [9]) was 13%, the Activity (Rattus norvegicus [10]) was 29% and the Activity (Rattus norvegicus [11]) was 42%.
`COC(=O)c1c(Nc2ccc(F)cc2)sc(/C(=N/O)c2ccc(OC)cc2)c1C` gave an Activity (Rattus norvegicus [9]) of 20%, an Activity (Rattus norvegicus [10]) of 25% and an Activity (Rattus norvegicus [11]) of 30%.
`COC(=O)c1c(Nc2ccc(C)cc2)sc(/C(=N/O)c2ccc(OC)cc2)c1C` showed an Activity (Rattus norvegicus [9]) of 22%, an Activity (Rattus norvegicus [10]) of 27% and an Activity (Rattus norvegicus [11]) of 30%.
`COC(=O)c1c(Nc2ccccc2)sc(/C(=N/O)c2ccc(C)cc2)c1C` showed an Activity (Rattus norvegicus [9]) of 13%, an Activity (Rattus norvegicus [10]) of 21% and an Activity (Rattus norvegicus [11]) of 30%.
